Measurements collected from several papers.
Each line is one published result; the experiments were not run side by side.
Target: Serine/threonine-protein kinase TAO2 (TAOK2, Homo sapiens, UniProt Q9UL54)
Residues used in one study (Q9UL54 1-1235): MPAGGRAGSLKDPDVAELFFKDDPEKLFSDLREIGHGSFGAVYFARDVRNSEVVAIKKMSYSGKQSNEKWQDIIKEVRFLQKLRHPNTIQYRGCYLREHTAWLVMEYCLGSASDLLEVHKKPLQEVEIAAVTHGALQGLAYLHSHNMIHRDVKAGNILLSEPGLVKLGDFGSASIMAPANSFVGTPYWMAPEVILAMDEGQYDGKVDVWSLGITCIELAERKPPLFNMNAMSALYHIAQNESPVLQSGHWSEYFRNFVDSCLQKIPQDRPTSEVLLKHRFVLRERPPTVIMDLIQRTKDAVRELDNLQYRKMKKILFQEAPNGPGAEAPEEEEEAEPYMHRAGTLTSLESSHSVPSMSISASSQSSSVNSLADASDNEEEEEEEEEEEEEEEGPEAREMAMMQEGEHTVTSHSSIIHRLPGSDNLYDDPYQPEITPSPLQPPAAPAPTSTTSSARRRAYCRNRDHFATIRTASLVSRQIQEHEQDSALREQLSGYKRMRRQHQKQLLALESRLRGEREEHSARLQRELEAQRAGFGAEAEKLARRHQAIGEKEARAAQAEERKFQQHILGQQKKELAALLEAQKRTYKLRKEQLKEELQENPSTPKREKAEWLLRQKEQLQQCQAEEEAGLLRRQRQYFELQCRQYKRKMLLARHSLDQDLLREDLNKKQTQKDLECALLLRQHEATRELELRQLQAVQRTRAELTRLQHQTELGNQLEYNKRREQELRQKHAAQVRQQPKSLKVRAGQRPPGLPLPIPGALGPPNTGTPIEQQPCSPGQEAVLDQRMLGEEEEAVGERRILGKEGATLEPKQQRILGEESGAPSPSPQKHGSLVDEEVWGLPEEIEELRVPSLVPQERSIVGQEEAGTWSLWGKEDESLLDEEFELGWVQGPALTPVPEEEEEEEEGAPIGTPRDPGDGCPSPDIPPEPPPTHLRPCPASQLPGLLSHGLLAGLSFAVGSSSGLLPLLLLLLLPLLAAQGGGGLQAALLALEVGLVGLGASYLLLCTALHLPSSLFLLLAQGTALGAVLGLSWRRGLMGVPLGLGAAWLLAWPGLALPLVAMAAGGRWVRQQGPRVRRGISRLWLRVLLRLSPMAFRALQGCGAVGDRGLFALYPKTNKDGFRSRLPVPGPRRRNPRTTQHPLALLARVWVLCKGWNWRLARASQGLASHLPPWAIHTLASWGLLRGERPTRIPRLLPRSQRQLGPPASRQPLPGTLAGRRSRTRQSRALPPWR

Cc1cnc(NC2CCOCC2)nc1-n1cnc(C(=O)NC(CN)c2cc(F)cc(Cl)c2)c1 (stereo not drawn)  remaining activity (enzyme activity; inhibitor; radiometric; 1 µM): 88%
CCCOc1ccc([C@H]2[C@H](C(=O)O)[C@@H](c3ccc4c(c3)OCO4)CN2CC(=O)Nc2c(CC)cccc2CC)cc1  remaining binding (cell-free assay; competition with immobilised ligand; 1 µM): 74%
CC(C)(C)c1nc(-c2cccc(NS(=O)(=O)c3c(F)cccc3F)c2F)c(-c2ccnc(N)n2)s1  remaining activity (enzyme activity; inhibitor; radiometric; 1 µM): 35%
Fc1cccc(-n2cnc3c(NCc4nc5c(F)c(F)ccc5[nH]4)nc(N4CCOCC4)nc32)c1  binding vs control (binding; competition with immobilised ligand; 10 µM): 35%
O=C(N1CCS(=O)(=O)CC1)N1C[C@H](c2ccc(OC(F)(F)F)cc2)C[C@H](c2nc(C3CC3)no2)C1  remaining binding (cell-free assay; competition with immobilised ligand; 1 µM): 100%
c1ccc(CNc2nc(N3CCOc4ccccc43)nc3c2CCCC3)cc1  inhibition (target engagement in cells; inhibitor; chemoproteomics; 20 mM): -2.6%
CN(C)c1ncnc(-c2ccc3nc(Nc4cc(CN5CCN(C(=O)CC(F)(F)F)CC5)ccn4)[nH]c3c2)c1Cl  remaining binding (cell-free assay; competition with immobilised ligand; 1 µM): 80%
Cc1ccc(Nc2nccc(N(C)c3ccc4c(C)n(C)nc4c3)n2)cc1S(N)(=O)=O  inhibition (enzyme activity; inhibitor; 10 µM): 93%
O=C(NS(=O)(=O)c1ccc(NCC2CCOCC2)c([N+](=O)[O-])c1)c1ccc(N2CCN(Cc3ccc(C(F)(F)F)cc3-c3ccc(Cl)cc3)CC2)cc1Oc1cnc2[nH]ccc2c1  remaining binding (cell-free assay; competition with immobilised ligand; 1 µM): 82%
CCN(CC)c1ccc(C2=NNC(=O)CC2C)cc1[N+](=O)[O-] (stereo not drawn)  remaining activity (enzyme activity; inhibitor; 10 µM): 95%
CCCOc1ccc(OC)c(F)c1C(=O)c1ccc(C(=O)N[C@@H]2CNC[C@H]2NC(=O)c2ccc3[nH]ncc3c2)cc1  remaining activity (enzyme activity; inhibitor; 10 µM): 95%
CSc1nc(C)c(-c2ccnc(Nc3ccc(N4CCOCC4)cc3)c2)[nH]1  inhibition (enzyme activity; inhibitor; 10 µM): 2.1%
CCCCNc1ncc2c(-c3ccc(F)cc3)nn(C[C@H]3CC[C@H](N)CC3)c2n1  inhibition (target engagement in cells; inhibitor; chemoproteomics; 20 mM): 24.3%
COc1cc(-c2cc(-c3ccc(N4CCNCC4)cc3)cnc2C)cc(OC)c1OC  inhibition (enzyme activity; inhibitor; 1 µM): 2%
CNC(=O)c1cc(Oc2ccc(NC(=O)Nc3ccc(Cl)c(C(F)(F)F)c3)cc2)ccn1  inhibition (enzyme activity; inhibitor; 0.3 µM): 84%
CN1CC(Oc2cnc(C#N)cc2-c2ccn3nc(NC(=O)C4CC4)cc3c2)C1  inhibition (enzyme activity; inhibitor; 1 µM): 0%
CN1CCN(c2cnc3c(C4CCN(C(=O)c5ccc(OC(F)(F)F)cc5N)CC4)ncnc3c2)CC1  remaining binding (cell-free assay; competition with immobilised ligand; 1 µM): 100%
CCN(CC)CCNC(=O)c1c(C)[nH]c(/C=C2\C(=O)Nc3ccc(F)cc32)c1C  inhibition (enzyme activity; inhibitor; 10 µM): 29%
